Measured values from publication PMC3262452 (Virology, 2011).
Like-named read-outs stand apart in the source and are kept apart here. Marks after values point to notes of the source that are not given here.

Assays:
WT HIV = assay: microbe, parasite or virus in culture; format: cell-based, HIV-1
AZT-R HIV = assay: microbe, parasite or virus in culture; format: cell-based, HIV-1
wt HIV-1 RT RNase H = wt HIV-1 RT RNase H (Human immunodeficiency virus type 1 group M subtype B, UniProt P04585); assay: In vitro RT-RNase H activity; format: biochemical; settings: read-out: IC50 RT-RNase H, recombinant HIV-1 RT
HOS cells [1] = assay: ATP based luciferase assay; format: cell-based, human; settings: for CC50: read-out: CC50 ATP-lite, HOS cells
HIV-1 RT DNA polymerase = HIV-1 RT DNA polymerase (Human immunodeficiency virus type 1 group M subtype B, UniProt P04585); assay: In vitro RT RNA-dependent DNA polymerase activity; format: biochemical; settings: read-out: IC50 RT-DNA polymerase, recombinant HIV-1 RT
HOS cells [2] = assay: XTT cell viability assay; format: cell-based, human; settings: read-out: CC50 XTT
Outline: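 HOS cells were grown in DMEM with 3.5% fetal bovine serum, 3.5% newborn calf serum and penicillin/streptomycin, then exposed to test compounds. Viability was measured with a commercial XTT kit, in which mitochondrial enzymes reduce the tetrazolium to an orange product read by absorbance. CC50 is the concentration killing half the HOS cells. Runs were done once or twice.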

[3] = Human immunodeficiency virus 1, HOS, read-out: 3TC IC50
[4] = Human immunodeficiency virus 1, HOS, read-out: AZT IC50
[5] = Human immunodeficiency virus 1, HOS, read-out: AZT IC50 + NaN3
[6] = read-out: IC50 WT HIV, RNHI alone, HOS cells, luciferase based assay
[7] = read-out: IC50 AZT-R HIV, RNHI alone, HOS cells, luciferase based assay

| SMILES | effect of RNHI on the AZT IC50 (fold increase) (WT HIV) | IC50 (WT HIV; [6]) | IC50 (wt HIV-1 RT RNase H) | CC50 (HOS cells [1]) | IC50 (HIV-1 RT DNA polymerase) | effect of RNHI on the AZT IC50 (fold increase) (AZT-R HIV) | IC50 (AZT-R HIV; [7]) | CC50 (HOS cells [2]) | also measured |
| --- | --- | --- | --- | --- | --- | --- | --- | --- | --- |
| Nc1ccn([C@H]2CS[C@@H](CO)O2)c(=O)n1 [3TC, 2', 3'-dideoxy-3'-thiacytidine, reference compound] |  |  |  |  |  |  |  |  | Fold decrease of 3TC IC50 by NVP (WT HIV): 2 fold; IC50 (WT HIV; [3]): 8 ± 3 µM; Fold decrease of 3TC IC50 by NVP (AZT-R HIV): ~2 fold; IC50 (AZT-R HIV; [3]): 24 ± 14 µM |
| Cc1cn([C@H]2C[C@H](N=[N+]=[N-])[C@@H](CO)O2)c(=O)[nH]c1=O [AZT, zidovudine, reference compound] |  |  |  |  |  |  |  |  | IC50 (WT HIV; [4]): 0.004 ± 0.003 µM; IC50 (WT HIV; [5]): 0.004 ± 0.002 µM; Fold decrease of AZT IC50 by NVP (WT HIV; WT HIV, 40 nM NVP, not statistically significant): 1 fold; Fold decrease of AZT IC50 by NaN3 (WT HIV; WT HIV, 0.5 mM NaN3, not statistically significant): 0 fold; Fold decrease of AZT IC50 by NVP (AZT-R HIV; AZT-R HIV, 40 nM NVP, not statistically significant): 2 fold; Fold decrease of AZT IC50 by NaN3 (AZT-R HIV; AZT-R HIV, 0.5 mM NaN3, not statistically significant): 1.4 fold; IC50 (AZT-R HIV; [4]): 0.041 ± 0.038 µM; IC50 (AZT-R HIV; [5]): 0.056 ± 0.037 µM |
| O=C1S/C(=C\c2ccc(O)c(O)c2)C(=O)N1c1ccc(O)cc1 [F0444-0019] | ~ 5 fold | 24 µM | 5 ± 1.8 µM | 14 ± 6 µM | 18.5 ± 5.9 µM | ~ 5 fold | 28 µM | 24 ± 3 µM | effect of RNHI on the 3TC IC50 (fold increase) (WT HIV): ~ 3 fold; % ATP relative to untreated HOS (HOS cells [1]; 20 μM): 36 ± 10%; effect of RNHI on the 3TC IC50 (AZT-R HIV): insignificant |
| O=C1NC(=Nc2ccccc2O)S/C1=C/c1ccc(O)c(O)c1 [F0888-0058] | no significant effect | 34 µM | 5 ± 2.6 µM | 14 ± 3 µM | 29.6 ± 1.4 µM | 2 fold | 30 µM | 16 ± 5 µM | effect of RNHI on the 3TC IC50 (fold increase) (WT HIV): ~ 1.7 fold; % ATP relative to untreated HOS (HOS cells [1]; 20 μM): 41 ± 4%; effect of RNHI on the 3TC IC50 (AZT-R HIV): did not see a significant effect |
| Cc1c[nH]c2c1C(c1ccc(O)c(O)c1)C(C#N)=C(N)O2 (stereo not shown) [F0915-1507] | no significant effect | 50 µM | 5.8 ± 2.2 µM | 44 ± 14 µM | > 100 µM | no significant effect | 49 µM | 52 µM | % ATP relative to untreated HOS (HOS cells [1]; 50 μM, one or two assays): 46^a % |
| O=C(CSc1ncccc1C(=O)O)c1ccc(O)c(O)c1 [F3253-0041] | little to no effect | 70 µM | 2.9 ± 1.1 µM | 160 µM | > 100 µM | decreased the AZT IC50 | 59 µM | 370 µM | % ATP relative to untreated HOS (HOS cells [1]; 70 μM, one or two assays): 92^a % |
| O=C(O)CC1CC(=O)Oc2c1ccc(O)c2O (stereo not shown) [F3284-8495] | little to no effect | 58 µM | 3.3 ± 0.7 µM | 67 µM | > 100 µM | decreased the AZT IC50 | 54 µM | 120 µM | % ATP relative to untreated HOS (HOS cells [1]; 70 μM, one or two assays): 87^a % |
| Cc1ccnc2c1NC(=O)c1cccnc1N2C1CC1 [NVP, nevirapine, reference compound] |  |  |  |  |  |  |  |  | reduction of infectivity of the virus stock (WT HIV; 40 nM NVP, HOS cells): ~ 60%; IC50 (AZT-R HIV; Human immunodeficiency virus 1, HOS, read-out: IC50 of NVP for blocking replication): 0.027 ± 0.001 µM |
| [N-]=[N+]=[N-].[Na+] [NaN3, sodium azide, reference compound] |  |  |  |  |  |  |  |  | effect of NaN3 on the IC50 for AZT (WT HIV): no significant effect; % ATP relative to untreated HOS (HOS cells [1]; 0.5 mM): 31 ± 8%; reduction of the level of ATP in HOS cells (HOS cells [1]; 0.5 mM NaN3): ~ 70%; effect of NaN3 on the IC50 for AZT (AZT-R HIV): no significant effect |
